# Source: ChEMBL document CHEMBL3244422, “Synthesis and biological activity of beta-melanotropins and analogues” (1977)
# Where a SMILES comes first, the peptide text is derived from it. The star is where a group is joined. For = O=C*
# Assays:
# [1] = Lipolytic activity in isolated rabbit fat cells assessed as glycerol production per gram of cells at 37 ng measured every hour relative to beta-c1-MSH; assay type: functional, Oryctolagus cuniculus
# Zone of skin [2] = assay: Melanotropic activity in frog skin assessed as skin darkening at 6 ng relative to beta-c1-MSH; assay type: functional, Anura
# In short: (§1)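 Skin-darkening activity of the synthetic peptides measured in vitro on isolated frog skin.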
# [3] = Lipolytic activity in isolated rabbit fat cells assessed as glycerol production per gram of cells at 111 ng measured every hour; assay type: functional, Oryctolagus cuniculus
# Zone of skin [4] = assay: Melanotropic activity in frog skin assessed as skin darkening at 18 ng relative to control; assay type: functional, Anura; in short: as §1
# [5] = Lipolytic activity in isolated rabbit fat cells assessed as glycerol production per gram of cells at 37 ng measured every hour; assay type: functional, Oryctolagus cuniculus
# Zone of skin [6] = assay: Melanotropic activity in frog skin assessed as skin darkening at 6 ng relative to control; assay type: functional, Anura; in short: as §1
# [7] = Lipolytic activity in isolated rabbit fat cells assessed as glycerol production per gram of cells at 22 ng measured every hour; assay type: functional, Oryctolagus cuniculus
# Zone of skin [8] = assay: Melanotropic activity in frog skin assessed as skin darkening at 8.1 ng relative to control; assay type: functional, Anura; in short: as §1
# [9] = Lipolytic activity in isolated rabbit fat cells assessed as glycerol production per gram of cells at 66 ng measured every hour; assay type: functional, Oryctolagus cuniculus
# Zone of skin [10] = assay: Melanotropic activity in frog skin assessed as skin darkening at 2.7 ng relative to beta-b-MSH; assay type: functional, Anura; in short: as §1
# Zone of skin [11] = assay: Melanotropic activity in frog skin assessed as skin darkening at 2.7 ng relative to control; assay type: functional, Anura; in short: as §1
# [12] = Lipolytic activity in isolated rabbit fat cells assessed as glycerol production per gram of cells at 22 ng measured every hour relative to beta-b-MSH; assay type: functional, Oryctolagus cuniculus
# Zone of skin [13] = assay: Melanotropic activity in frog skin assessed as skin darkening at 6.9 ng relative to control; assay type: functional, Anura; in short: as §1
# Zone of skin [14] = assay: Melanotropic activity in frog skin assessed as skin darkening at 2.3 ng relative to control; assay type: functional, Anura; in short: as §1
# Zone of skin [15] = assay: Melanotropic activity in frog skin assessed as skin darkening at 2.6 ng relative to control; assay type: functional, Anura; in short: as §1
# Zone of skin [16] = assay: Melanotropic activity in frog skin assessed as skin darkening at 2.6 ng relative to beta-b-MSH; assay type: functional, Anura; in short: as §1
# Zone of skin [17] = assay: Melanotropic activity in frog skin assessed as skin darkening at 7.8 ng relative to control; assay type: functional, Anura; in short: as §1
# [18] = Lipolytic activity in isolated rabbit fat cells assessed as glycerol production per gram of cells at 1100 ng measured every hour; assay type: functional, Oryctolagus cuniculus
# [19] = Lipolytic activity in isolated rabbit fat cells assessed as glycerol production per gram of cells at 1100 ng measured every hour relative to beta-c1-MSH; assay type: functional, Oryctolagus cuniculus
# [20] = Lipolytic activity in isolated rabbit fat cells assessed as glycerol production per gram of cells at 3300 ng measured every hour; assay type: functional, Oryctolagus cuniculus
# Zone of skin [21] = assay: Melanotropic activity in frog skin assessed as skin darkening at 3 ng relative to control; assay type: functional, Anura; in short: as §1
# Zone of skin [22] = assay: Melanotropic activity in frog skin assessed as skin darkening at 9 ng relative to control; assay type: functional, Anura; in short: as §1
Compound,Activity [1],Activity (Zone of skin [2]),Activity [3],Activity (Zone of skin [4]),Activity [5],Activity (Zone of skin [6]),Activity [7],Activity [9],other results
CSCC[C@H](NC(=O)[C@H](CCCCN)NC(=O)[C@H](Cc1ccc(O)cc1)NC(=O)[C@@H]1CCCN1C(=O)CNC(=O)CNC(=O)[C@@H](N)CC(=O)O)C(=O)N[C@@H](CCC(N)=O)C(=O)N[C@@H](Cc1cnc[nH]1)C(=O)N[C@@H](Cc1ccccc1)C(=O)N[C@@H](CCCNC(=N)N)C(=O)N[C@@H](Cc1cn(C=O)c2ccccc12)C(=O)NCC(=O)N[C@@H](CO)C(=O)N1CCC[C@H]1C(=O)N1CCC[C@H]1C(=O)N[C@@H](CCCCN)C(=O)N[C@@H](CC(=O)O)C(=O)O (H-DGGPYKMQHFRW(For)GSPPKD-OH),10.2%,39.7%,2.05 µmol,52.4%,1.09 µmol,32.8%,,,
CSCC[C@H](NC(=O)[C@H](CCCCN)NC(=O)[C@H](Cc1ccc(O)cc1)NC(=O)[C@@H]1CCCN1C(=O)CNC(=O)[C@H](CO)NC(=O)[C@@H](N)CC(=O)O)C(=O)N[C@@H](CCC(=O)O)C(=O)N[C@@H](Cc1cnc[nH]1)C(=O)N[C@@H](Cc1ccccc1)C(=O)N[C@@H](CCCNC(=N)N)C(=O)N[C@@H](Cc1c[nH]c2ccccc12)C(=O)NCC(=O)N[C@@H](CO)C(=O)N1CCC[C@H]1C(=O)N1CCC[C@H]1C(=O)N[C@@H](CCCCN)C(=O)N[C@@H](CC(=O)O)C(=O)O (stereo in doubt; form 1),40.2%,,2.96 µmol,,1.78 µmol,,1.18 µmol,3.61 µmol,Activity (Zone of skin [8]): 49.6%; Activity (Zone of skin [10]): 120.2%; Activity (Zone of skin [11]): 30.1%; Activity [12]: 95.5%
CSCC[C@H](NC(=O)[C@H](CCCCN)NC(=O)[C@H](Cc1ccc(O)cc1)NC(=O)[C@@H]1CCCN1C(=O)CNC(=O)[C@H](CO)NC(=O)[C@@H](N)CC(=O)O)C(=O)N[C@@H](CCC(=O)O)C(=O)N[C@@H](Cc1cnc[nH]1)C(=O)N[C@@H](Cc1ccccc1)C(=O)N[C@@H](CCCNC(=N)N)C(=O)N[C@@H](Cc1c[nH]c2ccccc12)C(=O)NCC(=O)N[C@@H](CO)C(=O)N1CCC[C@H]1C(=O)N1CCC[C@H]1C(=O)N[C@@H](CCCCN)C(=O)N[C@@H](CC(=O)O)C(=O)O (stereo in doubt; form 2),,,,,,,1.38 µmol,3.76 µmol,Activity (Zone of skin [13]): 44.6%; Activity (Zone of skin [14]): 29.1%
H-DEGPYKMEHFRWGSPPKD-OH,,,,,,,1.62 µmol,3.49 µmol,Activity (Zone of skin [15]): 49.6%; Activity (Zone of skin [16]): 355.6%; Activity (Zone of skin [17]): 69.8%; Activity [12]: 102.4%
H-DGGPYKMQHFRFGSPPKD-OH,,28%,,38.2%,,26.2%,,,Activity [18]: 1.29 µmol; Activity [19]: 0.006%; Activity [20]: 1.63 µmol
H-DGGPYKMQHFRWGSPPKD-OH,,,3.6 µmol,71%,2.94 µmol,62%,,,Activity (Zone of skin [21]): 32.7%; Activity (Zone of skin [22]): 63.5%
H-DGGPYKMQHGRWGSPPKD-OH,,0.8%,,7.8%,,5.5%,,,Activity [18]: 0.19 µmol; Activity [19]: 0.001%; Activity [20]: 0.37 µmol
H-DGGPYKMRHFRWGSPPKD-OH,34.2%,10.5%,3.12 µmol,24.6%,1.73 µmol,17.1%,,,
